According to the RNAGym collection of RNA variant scans (doi:10.1038/nmeth.2970):

B1: GFP aptamer (parent)
chain: GCUUCUGGACUGCGAUGGGAGCACGAAACGUCGUGGCGCAAUUGGGUGGGGAAAGUCCUUAAAAGAGGGCCACCACAGAAGC

Variants of: B1
Assay: HiTS-RAP
Details: with EGFP
Procedure, shortened: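 Aptamer templates containing a T7 promoter and ter site were sequenced on an Illumina GAIIx flowcell, transcribed in situ with T7 RNA polymerase and halted with GST-Tus for 30 minutes at 37°C. Clusters were imaged after 30 minutes at room temperature with EGFP-mOrange at 0.04 nM to 625 nM in fivefold steps. Kd was obtained from per-lane weighted Hill fits to decay-corrected, sequencing-normalised, per-sequence mean intensities, geometrically averaged over lanes. Three lanes entered that average, and non-rising sequences were given 125 nM.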

Row | Variant | Kd
1 | GCUUCUGGACUGCGAUGGGAGCACGAAACGUCGUGGCGCAGUCGGGUGGGGAAAGUCCUUAAAAGAGGGCCACCACAGAAGC [A41G U43C] | 12.7 nM
2 | GCUUCUGGACUGCGAUGGGAGCACGAAACGUCGUGGCGCUAUUGGGUGGGGAAAGUCCUUAAAAGAGGGCCACCACAGAAGC [A40U] | 21.7 nM
3 | GCUUCUGGACUGCGAUGGGAGCACGAAACGUCGUGGCGCGAUUGGGUGGGGAAAGUCCUUAAAAGAGGGCCAUCACAGAAGC [A40G C73U] | 4.47 nM
4 | GCUUCUGGACUGCGAUGGGAGCACGAAACGUCGUGGCGCAACUGGGUGGGGAAAGUCCUUAAAAGAGGGCCACUACAGAAGC [U42C C74U] | 1.05 nM
5 | GCUUCUGGACUGCGAUGGGAGCACGAAACGUCGUGGCGCAAUUGGGUGCGGAAAGUCCUUAAAAGAGGGCCACCACAGAAGC [G49C] | 57.7 nM
6 | GCUUCUGGACUGCGAUGGGAGCACGAAACGUCGUGGCGCAAUUGGGUGAGGAAAGUCCUUAAAAGAGGGCCACCACAGAAGC [G49A] | 21.5 nM
7 | GCUUCUGGACUGCGAUGGGAGCACGAAACGUCGUGGCGCAAUUGGGUGUGGAAAGUCCUUAAAAGAGGGCCACCACAGAAGC [G49U] | 11.1 nM
8 | GCUUCUGGACUGCGAUGGGAGCACGAAACGUCGUGGCGCAAUUGGGUGGGGAAAGUCUUUAAAAGAGGGUCACCACAGAAGC [C58U C70U] | 4.84 nM
9 | GCUUCUGGACUGCGAUGGGAGCACGAAACGUCGUGGCGCACUUGGGUGGGGAAAGUCCUUAAAAGAGGGCCACCACAGAAGC [A41C] | 10.1 nM
10 | GCUUCUGGACUGCGAUGGGAGCACGAAACGUCGUGGCGCAUUUGGGUGGGGAAAGUCCUUAAAAGAGGGCCACCACAGAAGC [A41U] | 4.87 nM
11 | GCUUCUGGACUGCGAUGGGAGCACGAAACGUCGUGGCGCAGUUGGGUGGGGAAAGUCCUUAAAAGAGGGCCACCACAGAAGC [A41G] | 5.96 nM
12 | GCUUCUGGACUGCGAUGGGAGCACGAAACGUCGUGGCGCAAUUGCGUGGGGAAAGUCCUUAAAAGAGGGCCACCACAGAAGC [G45C] | 178 nM
13 | GCUUCUGGACUGCGAUGGGAGCACGAAACGUCGUGGCGCAAUUGAGUGGGGAAAGUCCUUAAAAGAGGGCCACCACAGAAGC [G45A] | 28.2 nM
14 | GCUUCUGGACUGCGAUGGGAGCACGAAACGUCGUGGCGCAAUUGUGUGGGGAAAGUCCUUAAAAGAGGGCCACCACAGAAGC [G45U] | 22.7 nM
15 | GCUUCUGGACUGCGAUGGGAGCACGAAACGUCGUGGCGCAAUGGGGUGGGGAAAGUCCUUAAAAGAGGGCCACCACAGAAGC [U43G] | 19.5 nM
16 | GCUUCUGGACUGCGAUGGGAGCACGAAACGUCGUGGCGCAAUAGGGUGGGGAAAGUCCUUAAAAGAGGGCCACCACAGAAGC [U43A] | 5.22 nM
17 | GCUUCUGGACUGCGAUGGGAGCACGAAACGUCGUGGCGCAAUCGGGUGGGGAAAGUCCUUAAAAGAGGGCCACCACAGAAGC [U43C] | 4.76 nM

Row | Variant | Kd
18 | GCUUCUGGACUGCGAUGGGAGCACGAAACGUCGUGGCGCAACUGGGUGGGGAAAGUCCUUAAAAGAGGGCCACCACAGAAGC [U42C] | 6.72 nM
19 | GCUUCUGGACUGCGAUGGGAGCACGAAACGUCGUGGCGCAAAUGGGUGGGGAAAGUCCUUAAAAGAGGGCCACCACAGAAGC [U42A] | 31.8 nM
20 | GCUUCUGGACUGCGAUGGGAGCACGAAACGUCGUGGCGCAAGUGGGUGGGGAAAGUCCUUAAAAGAGGGCCACCACAGAAGC [U42G] | 7.09 nM
21 | GCUUCUGGACUGCGAUGGGAGCACGAAACGUCGUGGCGCAAUUGGGUGGGGAAAGUCGUUAAAAGAGGGCCACCACAGAAGC [C58G] | 29.1 nM
22 | GCUUCUGGACUGCGAUGGGAGCACGAAACGUCGUGGCGCAAUUGGGUGGGGAAAGUCUUUAAAAGAGGGCCACCACAGAAGC [C58U] | 1.21 nM
23 | GCUUCUGGACUGCGAUGGGAGCACGAAACGUCGUGGCGCAAUUGGGCGGGGAAAGUCCUUAAAAGAGGGCCAUCACAGAAGC [U47C C73U] | 44.3 nM
24 | GCUUCUGGACUGCGAUGGGAGCACGAAACGUCGUGGCGCAAUUGGGUGGGGAGAGUCCUUAAAAGAGGGCCACCACAGAAGC [A53G] | 33.3 nM
25 | GCUUCUGGACUGCGAUGGGAGCACGAAACGUCGUGGCGCAAUUGGGUGGGGAUAGUCCUUAAAAGAGGGCCACCACAGAAGC [A53U] | 118 nM
26 | GCUUCUGGACUGCGAUGGGAGCACGAAACGUCGUGGCGCAAUUGGGUUGGGAAAGUCCUUAAAAGAGGGCCACCACAGAAGC [G48U] | 21.3 nM
27 | GCUUCUGGACUGCGAUGGGAGCACGAAACGUCGUGGCGCAAUUGGGUAGGGAAAGUCCUUAAAAGAGGGCCACCACAGAAGC [G48A] | ≥ 125 nM
28 | GCUUCUGGACUGCGAUGGGAGCACGAAACGUCGUGGCGCAAUUGGGUCGGGAAAGUCCUUAAAAGAGGGCCACCACAGAAGC [G48C] | ≥ 125 nM
29 | GCUUCUGGACUGCGAUGGGAGCACGAAACGUCGUGGCGCAAUUGGGUGGGGAAGGUCCUUAAAAGAGGGCCACCACAGAAGC [A54G] | 65.4 nM
30 | GCUUCUGGACUGCGAUGGGAGCACGAAACGUCGUGGCGCAAUUGGGUGGGGAAUGUCCUUAAAAGAGGGCCACCACAGAAGC [A54U] | ≥ 125 nM
31 | GCUUCUGGACUGCGAUGGGAGCACGAAACGUCGUGGCGCAAUUGGGUGGGGAACGUCCUUAAAAGAGGGCCACCACAGAAGC [A54C] | ≥ 125 nM
32 | GCUUCUGGACUGCGAUGGGAGCACGAAACGUCGUGGCGCAAUCGGGUGGGGAAAGUCCUUAAAAGAGGGCCACCACGGAAGC [U43C A77G] | 5.23 nM
33 | GCUUCUGGACUGCGAUGGGAGCACGAAACGUCGUGGCGCAAUUGGGUGGUGAAAGUCCUUAAAAGAGGGCCACCACAGAAGC [G50U] | 12.3 nM
